Source: ChEMBL document CHEMBL1143909, “Novel cholesterol biosynthesis inhibitors targeting human lanosterol 14alpha-demethylase (CYP51)” (Bioorg Med Chem, 2008)
Activity calls are given as the source filed them. No cut-off for these calls is given here.

Key:
[1] = target: T1, Lanosterol 14-alpha demethylase (Homo sapiens, UniProt Q16850); assay: Binding affinity to human His-tagged CYP51 expressed in Escherichia coli
T1 sequence (Q16850 whole entry): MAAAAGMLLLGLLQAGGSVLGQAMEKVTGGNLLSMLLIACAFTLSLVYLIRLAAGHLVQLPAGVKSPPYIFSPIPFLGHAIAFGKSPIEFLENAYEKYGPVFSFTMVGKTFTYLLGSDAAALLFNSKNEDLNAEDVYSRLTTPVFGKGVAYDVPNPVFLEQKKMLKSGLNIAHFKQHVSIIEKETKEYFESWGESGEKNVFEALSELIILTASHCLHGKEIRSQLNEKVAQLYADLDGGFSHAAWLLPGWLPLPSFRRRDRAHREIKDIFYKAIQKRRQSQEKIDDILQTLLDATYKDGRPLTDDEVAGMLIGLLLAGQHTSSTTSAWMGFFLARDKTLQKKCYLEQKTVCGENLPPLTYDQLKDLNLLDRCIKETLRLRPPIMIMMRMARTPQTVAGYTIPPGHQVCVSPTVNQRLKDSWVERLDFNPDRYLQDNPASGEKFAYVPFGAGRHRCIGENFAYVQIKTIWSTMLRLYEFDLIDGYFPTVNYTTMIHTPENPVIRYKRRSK
How it was run: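 Purified His-tagged human CYP51 titrated with inhibitor at room temperature in 50 mM phosphate, 100 mM NaCl, 0.1 mM EDTA, 10% glycerol. Difference spectra recorded 350-500 nm; A412–A432 plotted against inhibitor concentration. Enzyme 0.5 or 2 µM, titration ranges 0.25-400 µM depending on compound. Apparent Kd from hyperbolic nonlinear fit of free inhibitor; three repeats per compound.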

[2] = test system: HepG2; assay: Ex vivo inhibition of CYP51 mediated cholesterol biosynthesis in human HepG2 cells assessed as increase in lanosterol accumulation at 10 uM relative to control
[3] = target: T2, Delta(14)-sterol reductase TM7SF2 (Homo sapiens) (UniProt O76062); assay: Inhibition of Delta-(14)-sterol reductase in human HepG2 cells assessed as accumulation of FF-MAS; format: cell-based
T2 sequence (whole entry): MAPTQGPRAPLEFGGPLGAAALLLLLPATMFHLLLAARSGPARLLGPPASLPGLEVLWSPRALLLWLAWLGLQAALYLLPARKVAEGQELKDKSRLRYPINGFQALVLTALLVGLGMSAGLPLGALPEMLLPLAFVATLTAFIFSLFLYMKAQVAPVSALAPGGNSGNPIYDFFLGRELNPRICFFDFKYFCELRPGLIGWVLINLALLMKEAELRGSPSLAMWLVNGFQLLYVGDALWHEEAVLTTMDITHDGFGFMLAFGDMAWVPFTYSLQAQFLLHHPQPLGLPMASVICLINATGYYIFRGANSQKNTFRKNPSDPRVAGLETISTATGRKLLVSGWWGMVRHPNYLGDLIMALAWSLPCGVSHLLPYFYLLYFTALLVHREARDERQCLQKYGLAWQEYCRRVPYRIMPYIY
How it was run: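 HepG2 cells grown 24 h at 37 °C, 5% CO2 in DMEM high with 5% calf serum, then 10 µM compound for 24 h. Fresh medium with [3H]acetate (40 µCi/ml) for 4 h. Sterols extracted from homogenate with ergosterol internal standard, separated by reversed-phase HPLC (100% acetonitrile, 40 °C) with radioactivity detection. Read as ratios to untreated cells: two experiments × two replicas, mean of 8 ratios ± SD.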

Kd [1]	Activity [3]	SMILES	Activity [2]
0.34 µM		Br.CCCN(CCc1ccc2ccccc2c1)CC(O)c1cccnc1 (centres undefined)	5
29.2 µM		Br.CCCN(CCc1ccc(OC)c(OC)c1)CC(O)c1cccnc1 (centres undefined)	1.8
	Active	CCCN(CCc1cccnc1)CCc1cccc(F)c1	
260 µM		Br.CCCN(CCc1cccnc1)CC(O)c1cccnc1 (centres undefined)	1
0.4 µM		Br.CCCN(CCc1ccc(Cl)c(Cl)c1)CC(O)c1cccnc1 (centres undefined)	6
27 µM		Br.CCCN(CCc1ccc(F)c(F)c1)CC(O)c1cccnc1 (centres undefined)	1.9

SMILES	Kd [1]	Activity [3]	Activity [2]
Br.CCCN(CCc1ccc(Cl)c(Cl)c1)CC(O)c1cc(C)ccn1 (centres undefined)	> 1000 µM		1.2
CC(=O)N1CCN(c2ccc(OC[C@H]3CO[C@](Cn4ccnc4)(c4ccc(Cl)cc4Cl)O3)cc2)CC1 [KETOCONAZOLE]	0.11 µM		
